Reference: ChEMBL document CHEMBL3739273, “Synthesis, biological activity evaluation and molecular docking studies of novel coumarin substituted thiazolyl-3-aryl-pyrazole-4-carbaldehydes” (Bioorg Med Chem Lett, 2015)
Values after ≈ are worked out from the molar mass of the structure shown. Active and inactive are the calls of the source. No cut-off for these calls is given here.

Key:
Escherichia coli [1] = test: Antibacterial activity against Escherichia coli ATCC 8739 after 24 hrs by microtiter plate method; format: functional; details: ATCC 8739, 24 h
Outline: (§1)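 Test concentrations reported in µg/mL. Gentamycin sulfate and ampicillin were the reference drugs.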

Klebsiella pneumoniae [2] = test: Antibacterial activity against Klebsiella pneumoniae ATCC 43816 assessed as growth inhibition at 100 ug/ml after 24 hrs by agar well diffusion method; format: functional; details: for zone of inhibition at 100 µg/mL: ATCC 43816, 24 h, read-out: IZ
Outline: (§2)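 Agar well diffusion. Compounds were tested at 10, 20, 100, 200 and 300 µg/mL, and the zone of inhibition was measured in mm. Gentamycin sulfate was the reference drug.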

HeLa [3] = test: Anticancer activity against human HeLa cells assessed as cell viability at 10 uM after 48 hrs by MTT assay; format: functional, cell-based
Cytochrome P450 2A6 = biological target: T1, Cytochrome P450 2A6 (Homo sapiens, UniProt P11509); test: Inhibition of human microsomal CYP2A6; format: ADME
T1 sequence (P11509 whole entry): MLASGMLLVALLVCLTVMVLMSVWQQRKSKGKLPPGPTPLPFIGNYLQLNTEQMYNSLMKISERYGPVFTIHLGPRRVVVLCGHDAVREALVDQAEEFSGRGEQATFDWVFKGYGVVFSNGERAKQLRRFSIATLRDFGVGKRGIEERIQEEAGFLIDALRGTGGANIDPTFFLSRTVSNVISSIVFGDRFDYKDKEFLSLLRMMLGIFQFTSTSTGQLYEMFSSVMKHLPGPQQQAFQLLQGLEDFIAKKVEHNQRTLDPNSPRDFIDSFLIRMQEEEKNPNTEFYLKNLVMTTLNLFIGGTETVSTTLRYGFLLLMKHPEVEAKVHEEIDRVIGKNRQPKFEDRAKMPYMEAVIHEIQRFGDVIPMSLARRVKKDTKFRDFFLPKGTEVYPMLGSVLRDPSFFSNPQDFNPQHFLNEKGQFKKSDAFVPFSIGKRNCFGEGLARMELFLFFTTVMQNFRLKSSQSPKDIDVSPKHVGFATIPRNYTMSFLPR

Bacillus spizizenii [4] = test: Antibacterial activity against Bacillus subtilis ATCC 6633 assessed as growth inhibition at 100 ug/ml after 24 hrs by agar well diffusion method; format: functional, organism-based; outline: as §2
MCF7 = test: Anticancer activity against human MCF7 cells assessed as cell viability after 48 hrs by MTT assay; format: functional, cell-based; details: MCF7, 48 h
Outline: (§3)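 MTT cytotoxicity assay in human DU-145 prostate, MCF-7 breast and HeLa cervical cancer cell lines. Doxorubicin was the reference drug.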

Proteus vulgaris [5] = test: Antibacterial activity against Proteus vulgaris ATCC 13315 assessed as growth inhibition at 100 ug/ml after 24 hrs by agar well diffusion method; format: functional; details: for zone of inhibition at 100 µg/mL: ATCC 13315, 24 h, read-out: IZ; outline: as §2
Bacillus cereus [6] = test: Bactericidal activity against Bacillus cereus ATCC 14579 after 24 hrs; format: functional; details: ATCC 14579, 24 h, read-out: MBC99.9
Outline: (§4)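 MBC determined by a standard MBC protocol alongside the MIC, with values in µg/mL. Gentamycin sulfate and ampicillin were the references.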

Escherichia coli [7] = test: Bactericidal activity against Escherichia coli ATCC 8739 after 24 hrs; format: functional; details: ATCC 8739, 24 h, read-out: MBC99.9; outline: as §4
[8] = Anticancer activity against human DU145 cells assessed as cell viability after 48 hrs by MTT assay; format: functional, cell-based; details: DU-145, 48 h; outline: as §3
Bacillus spizizenii [9] = test: Bactericidal activity against Bacillus subtilis ATCC 6633 after 24 hrs; format: functional; details: ATCC 6633, 24 h, read-out: MBC99.9; outline: as §4
Klebsiella pneumoniae [10] = test: Bactericidal activity against Klebsiella pneumoniae ATCC 43816 after 24 hrs; format: functional; details: ATCC 43816, 24 h, read-out: MBC99.9; outline: as §4
Bacillus cereus [11] = test: Antibacterial activity against Bacillus cereus ATCC 14579 assessed as growth inhibition at 100 ug/ml after 24 hrs by agar well diffusion method; format: functional; outline: as §2
Proteus vulgaris [12] = test: Antibacterial activity against Proteus vulgaris ATCC 13315 after 24 hrs by microtiter plate method; format: functional; details: ATCC 13315, 24 h; outline: as §1
Bacillus cereus [13] = test: Antibacterial activity against Bacillus cereus ATCC 14579 after 24 hrs by microtiter plate method; format: functional; details: ATCC 14579, 24 h; outline: as §1
HeLa [14] = test: Induction of apoptosis in human HeLa cell assessed as nuclear condensation after 24 hrs by Hoechst 33258 staining based fluorescence microscopic analysis; format: functional
Outline: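 HeLa cells treated at 10 µM for 24 h, washed with PBS, then stained with Hoechst 33258 ([…]) for 20 min. Chromatin condensation imaged by fluorescence microscopy with a DAPI filter.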

HeLa [15] = test: Anticancer activity against human HeLa cells assessed as cell viability after 48 hrs by MTT assay; format: functional, cell-based; outline: as §3
[16] = n-Octanol-phosphate buffer partition coefficient, log P of the compound at pH 7.4 after 30 mins by shake flask method; format: physicochemical
Outline: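 Shake-flask partition between n-octanol and 50 mM phosphate buffer, pH 7.4. P calculated and expressed as logP.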

Staphylococcus aureus [17] = test: Antibacterial activity against methicillin-resistant Staphylococcus aureus NCTC 13616 after 24 hrs by microtiter plate method; format: functional; details: NCTC 13616, 24 h
Proteus vulgaris [18] = test: Bactericidal activity against Proteus vulgaris ATCC 13315 after 24 hrs; format: functional; details: ATCC 13315, 24 h, read-out: MBC99.9; outline: as §4
Staphylococcus aureus [19] = test: Bactericidal activity against methicillin-resistant Staphylococcus aureus NCTC 13616 after 24 hrs; format: functional; details: NCTC 13616, 24 h, read-out: MBC99.9
Outline: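 MBC determined by a standard MBC protocol run alongside the MIC determination. Gentamycin sulfate and ampicillin served as reference drugs.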

Klebsiella pneumoniae [20] = test: Antibacterial activity against Klebsiella pneumoniae ATCC 43816 after 24 hrs by microtiter plate method; format: functional; details: ATCC 43816, 24 h; outline: as §1
Bacillus spizizenii [21] = test: Antibacterial activity against Bacillus subtilis ATCC 6633 after 24 hrs by microtiter plate method; format: functional; details: ATCC 6633, 24 h; outline: as §1
Staphylococcus aureus [22] = test: Antibacterial activity against methicillin-resistant Staphylococcus aureus NCTC 13616 assessed as growth inhibition at 100 ug/ml after 24 hrs by agar well diffusion method; format: functional, organism-based
Outline: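 Agar well diffusion assay with compounds applied to wells at several concentrations, including the 100 level reported here. The zone of inhibition was measured in mm. Gentamycin sulfate was the standard drug.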

Escherichia coli [23] = test: Antibacterial activity against Escherichia coli ATCC 8739 assessed as growth inhibition at 100 ug/ml after 24 hrs by agar well diffusion method; format: functional; details: for zone of inhibition at 100 µg/mL: ATCC 8739, 24 h, read-out: IZ; outline: as §2

| SMILES | MIC (Escherichia coli [1]) | Ki (Cytochrome P450 2A6) | growth inhibition (GI) (Bacillus spizizenii [4]) | IC50 (MCF7) | MBC (Bacillus cereus [6]) | MBC (Escherichia coli [7]) | IC50 [8] | MBC (Bacillus spizizenii [9]) | MBC (Klebsiella pneumoniae [10]) | growth inhibition (GI) (Bacillus cereus [11]) | MIC (Proteus vulgaris [12]) | MIC (Bacillus cereus [13]) | IC50 (HeLa [15]) | logD at 0.5 h [16] | MIC (Staphylococcus aureus [17]) | MBC (Proteus vulgaris [18]) | MBC (Staphylococcus aureus [19]) | MIC (Klebsiella pneumoniae [20]) | MIC (Bacillus spizizenii [21]) | growth inhibition (GI) (Staphylococcus aureus [22]) | also measured |
| --- | --- | --- | --- | --- | --- | --- | --- | --- | --- | --- | --- | --- | --- | --- | --- | --- | --- | --- | --- | --- | --- |
| Cc1ccc(-c2nn(-c3nc(-c4cc5cc(Cl)cc(Cl)c5oc4=O)cs3)cc2C=O)cc1 | 101 µg/mL (≈ 210 µM) | 0.00257 µM | Active | 14.6 µM | 150 µg/mL (≈ 311 µM) | 150 µg/mL (≈ 311 µM) | 14.7 µM | 145 µg/mL (≈ 301 µM) | 150 µg/mL (≈ 311 µM) | Active | 105 µg/mL (≈ 218 µM) | 100 µg/mL (≈ 208 µM) | 5.75 µM | 3.6 | 116 µg/mL (≈ 240 µM) | 210 µg/mL (≈ 435 µM) | 230 µg/mL (≈ 477 µM) | 101 µg/mL (≈ 209 µM) | 98.2 µg/mL (≈ 204 µM) | Active | zone of inhibition at 100 µg/mL (Klebsiella pneumoniae [2]): 20 mm; growth inhibition (GI) (HeLa [3]): Active; zone of inhibition at 100 µg/mL (Proteus vulgaris [5]): 18 mm; Activity (HeLa [14]): Active; zone of inhibition at 100 µg/mL (Escherichia coli [23]): 18 mm |
| Cc1ccc(-c2nn(-c3nc(-c4cc5cc(Br)cc(Br)c5oc4=O)cs3)cc2C=O)cc1 | 86.5 µg/mL (≈ 151 µM) | 0.00173 µM | Active | 24.5 µM | 110 µg/mL (≈ 193 µM) | 130 µg/mL (≈ 228 µM) | 10.8 µM | 150 µg/mL (≈ 263 µM) | 115 µg/mL (≈ 201 µM) | Active | 101 µg/mL (≈ 176 µM) | 72.8 µg/mL (≈ 127 µM) | 6.25 µM | 3.34 | 106 µg/mL (≈ 185 µM) | 150 µg/mL (≈ 263 µM) | 175 µg/mL (≈ 306 µM) | 79.1 µg/mL (≈ 138 µM) | 92.4 µg/mL (≈ 162 µM) | Active | zone of inhibition at 100 µg/mL (Klebsiella pneumoniae [2]): 24 mm; zone of inhibition at 100 µg/mL (Proteus vulgaris [5]): 20 mm; Activity (HeLa [14]): Active; zone of inhibition at 100 µg/mL (Escherichia coli [23]): 22 mm |
| O=Cc1cn(-c2nc(-c3cc4cc(Cl)ccc4oc3=O)cs2)nc1-c1ccc(Cl)cc1 | 126 µg/mL (≈ 270 µM) | 0.0166 µM | Active | 18.7 µM | 165 µg/mL (≈ 352 µM) | 250 µg/mL (≈ 534 µM) | 14.9 µM | 165 µg/mL (≈ 352 µM) | 240 µg/mL (≈ 512 µM) | Active | 131 µg/mL (≈ 279 µM) | 111 µg/mL (≈ 237 µM) | 9.51 µM | 3.06 | 134 µg/mL (≈ 286 µM) | 260 µg/mL (≈ 555 µM) | 265 µg/mL (≈ 566 µM) | 117 µg/mL (≈ 251 µM) | 112 µg/mL (≈ 240 µM) | Active | growth inhibition (GI) (Klebsiella pneumoniae [2]): Active; growth inhibition (GI) (HeLa [3]): Active; growth inhibition (GI) (Proteus vulgaris [5]): Active; growth inhibition (GI) (Escherichia coli [23]): Active |
| O=Cc1cn(-c2nc(-c3cc4cc(Br)ccc4oc3=O)cs2)nc1-c1ccc(Cl)cc1 | 118 µg/mL (≈ 229 µM) | 0.0132 µM | Active | 85 µM | 170 µg/mL (≈ 332 µM) | 230 µg/mL (≈ 449 µM) | 22.3 µM | 175 µg/mL (≈ 341 µM) | 172 µg/mL (≈ 335 µM) | Active | 128 µg/mL (≈ 249 µM) | 115 µg/mL (≈ 224 µM) | 9.46 µM | 3.07 | 123 µg/mL (≈ 240 µM) | 250 µg/mL (≈ 488 µM) | 185 µg/mL (≈ 361 µM) | 115 µg/mL (≈ 224 µM) | 120 µg/mL (≈ 233 µM) | Active | growth inhibition (GI) (Klebsiella pneumoniae [2]): Active; growth inhibition (GI) (HeLa [3]): Active; growth inhibition (GI) (Proteus vulgaris [5]): Active; growth inhibition (GI) (Escherichia coli [23]): Active |
| O=Cc1cn(-c2nc(-c3cc4cc(Br)cc(Br)c4oc3=O)cs2)nc1-c1ccccc1 | 116 µg/mL (≈ 207 µM) | 0.00341 µM | Active | 22.2 µM | 240 µg/mL (≈ 431 µM) | 170 µg/mL (≈ 305 µM) | 28 µM | 240 µg/mL (≈ 431 µM) | 240 µg/mL (≈ 431 µM) | Active | 120 µg/mL (≈ 215 µM) | 119 µg/mL (≈ 214 µM) | 13.7 µM | 3.11 | 117 µg/mL (≈ 210 µM) | 240 µg/mL (≈ 431 µM) | 175 µg/mL (≈ 314 µM) | 119 µg/mL (≈ 214 µM) | 118 µg/mL (≈ 212 µM) | Active | growth inhibition (GI) (Klebsiella pneumoniae [2]): Active; growth inhibition (GI) (Proteus vulgaris [5]): Active; growth inhibition (GI) (Escherichia coli [23]): Active |
